Results taken from ChEMBL document CHEMBL1671639, “Sitamaquine sensitivity in Leishmania species is not mediated by drug accumulation in acidocalcisomes” (Antimicrob Agents Chemother, 2008).
Values belong to the molecule of their own block, whether it stands above or below them.

How the values were obtained:
Leishmania donovani [1] = test: Drug uptake in Leishmania donovani at 5 uM after 15 mins at pH 8 by liquid scintillation counting; type: ADME, organism-based; settings: in vivo, pH 8, 0.25 h
Method in brief: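 Parasites were incubated at 28°C with [14C]sitamaquine in HBS adjusted to various pHs, up to pH 8. Cells were chilled, then washed 10 min on ice in PBS with 100 μM sitamaquine and twice in PBS. Uptake was quantified by liquid scintillation counting of Triton X-100 lysates, with Bradford protein. Means of three independent experiments.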

Leishmania donovani [2] = test: Drug uptake in Leishmania donovani MHOM/ET/67/L82 assessed as reduction in fluorescence of LysoTracker Green by Flow cytometry analysis; type: ADME, organism-based; settings: in vivo
Method in brief: (§1)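 Promastigotes at 4 × 10^6 cells/ml were loaded with 100 nM LysoTracker Green DND-26 in HBS for 10 min at 28°C. They were then exposed to 1, 10 or 30 μM sitamaquine for 15 min at 28°C, washed and resuspended in PBS. Flow cytometry used 488 nm excitation and 515–545 nm emission after gating out dead cells and debris. Signal expressed as % of untreated.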

Leishmania donovani [3] = test: Drug uptake in Leishmania donovani at 10 uM for 10 mins by flow cytometry in presence of nigericin; type: ADME, organism-based; settings: in vivo
Leishmania infantum = test: Antiparasitic activity against Leishmania infantum MHOM/ES/1993/BCN-99 after 3 days by Alamar blue assay; type: functional, organism-based; settings: MHOM/ES/1993/BCN-99, 72 h
Method in brief: (§2)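 Promastigotes grown at 28°C in RPMI 1640-modified medium with 20% heat-inactivated FBS and harvested after 48 h of growth. Exposed to increasing sitamaquine concentrations for 72 h at 28°C. Growth read by Alamar Blue fluorescence (excitation 530 nm, emission 585 nm). EC50 taken as the concentration giving 50% growth inhibition. Run three times in duplicate.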

Leishmania mexicana = test: Antiparasitic activity against Leishmania mexicana M9012 after 3 days by Alamar blue assay; type: functional, organism-based; settings: M9012, 72 h; method in brief: as §2
Leishmania donovani [4] = test: Drug uptake in Leishmania donovani at 5 uM after 15 mins at 4 degC by liquid scintillation counting; type: ADME, organism-based; settings: in vivo, 0.25 h
Method in brief: (§3)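 PBS-washed parasites at 2 × 10^7/ml in HBS (pH 7) were incubated with 5 μM [14C]sitamaquine for 15 min at 28°C or 4°C. Washing was 10 min on ice in PBS or PBS with 100 μM unlabeled sitamaquine, then twice in PBS. Cell-associated radioactivity in 1% Triton X-100 lysates was counted by liquid scintillation and related to Bradford protein.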

Leishmania tropica [5] = test: Drug uptake in Leishmania tropica MHOM/SU/74/SAF-K27 assessed as reduction in fluorescence of LysoTracker Green by Flow cytometry analysis; type: ADME, organism-based; settings: in vivo; method in brief: as §1
Leishmania tropica [6] = test: Antiparasitic activity against Leishmania tropica MHOM/SU/60/LCR-L39 after 3 days by Alamar blue assay; type: functional, organism-based; settings: MHOM/SU/60/LCR-L39, 72 h; method in brief: as §2
Leishmania donovani [7] = test: Drug uptake in Leishmania donovani at 5 uM after 15 mins at 28 degC by liquid scintillation counting; type: ADME, organism-based; settings: in vivo, 0.25 h; method in brief: as §3
Leishmania donovani [8] = test: Drug uptake in Leishmania donovani at 10 uM for 10 mins by flow cytometry in presence of ionophores monensin; type: ADME, organism-based; settings: in vivo
Leishmania donovani [9] = test: Antiparasitic activity against Leishmania donovani MHOM/ET/67/L82 after 3 days by Alamar blue assay; type: functional, organism-based; settings: MHOM/ET/67/L82, 72 h; method in brief: as §2
Leishmania tropica [10] = test: Drug uptake in Leishmania tropica MHOM/SU/60/LCR-L39 assessed as reduction in fluorescence of LysoTracker Green by Flow cytometry analysis; type: ADME, organism-based; settings: in vivo; method in brief: as §1
Leishmania donovani [11] = test: Drug uptake in Leishmania donovani MHOM/IN/80/DD8 assessed as reduction in fluorescence of LysoTracker Green by Flow cytometry analysis; type: ADME, organism-based; settings: in vivo; method in brief: as §1
Leishmania braziliensis = test: Antiparasitic activity against Leishmania braziliensis MHOM/PE/03/LH2419 after 3 days by Alamar blue assay; type: functional, organism-based; settings: MHOM/PE/03/LH2419, 72 h; method in brief: as §2
Leishmania sp. = test: Antiparasitic activity against promastigotes of Leishmania sp. after 3 days by Alamar blue assay; type: functional, organism-based; settings: 72 h; method in brief: as §2
Leishmania donovani [12] = test: Drug uptake in Leishmania donovani at 10 uM for 10 mins by flow cytometry in presence of 20 mM NH4Cl acidic organelles alkalinization inducer; type: ADME, organism-based; settings: in vivo
Leishmania major [13] = test: Drug uptake in Leishmania major MHOM/JL/80/Friedlin AP3delta-null mutant at 5 uM for 15 mins by liquid scintillation counting; type: ADME, organism-based; settings: in vivo, 0.25 h
Method in brief: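 Promastigotes from 48-h cultures were washed in PBS and resuspended at 2 × 10^7/ml in HEPES-buffered saline, pH 7. They were exposed to 5 μM [14C]sitamaquine for 15 min, chilled on ice, then washed 10 min on ice in PBS with 100 μM unlabelled sitamaquine and twice more in PBS. Pellets were lysed in 1% Triton X-100. Scintillation counts were normalised to Bradford protein.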

Leishmania donovani [14] = test: Drug uptake in 1 mM N-ethylmaleimde pretreated Leishmania donovani at 5 uM after 15 mins by liquid scintillation counting; type: ADME, organism-based; settings: in vivo, 0.25 h
Method in brief: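 Parasites were treated with 1 mM NEM for 15 min on ice, then resuspended in fresh HBS. Cells at 2 × 10^7/ml were given 5 μM [14C]sitamaquine for 15 min at 28°C. Washing was 10 min on ice in PBS with 100 μM sitamaquine, then twice in PBS. Lysates in 1% Triton X-100 were read by scintillation counting, with Bradford protein.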

Leishmania major [15] = test: Antiparasitic activity against wild type amastigotes of Leishmania major AP3-complemented after 3 days by Alamar blue assay; type: functional, organism-based; settings: 72 h
Leishmania major [16] = test: Drug uptake in AP3-complemented Leishmania major MHOM/JL/80/Friedlin at 5 uM for 15 mins by liquid scintillation counting; type: ADME, organism-based; settings: in vivo, 0.25 h; method in brief: as §3
Leishmania major [17] = test: Antiparasitic activity against amastigotes of delta-null mutant Leishmania major AP3 after 3 days by Alamar blue assay; type: functional, organism-based; settings: AP3, 72 h

Drug uptake (Leishmania donovani [1]): Active
Drug uptake (Leishmania donovani [2]): Active
Drug uptake (Leishmania donovani [3]): Not Active
Drug uptake (Leishmania donovani [4]): Active
Drug uptake (Leishmania tropica [5]): Active
Drug uptake (Leishmania donovani [7]): Active
Drug uptake (Leishmania donovani [8]): Not Active
Drug uptake (Leishmania tropica [10]): Active
Drug uptake (Leishmania donovani [11]): Active
Drug uptake (Leishmania donovani [12]): Not Active
SMILES: CCN(CC)CCCCCCNc1cc(OC)cc2c(C)ccnc12.Cl.Cl
EC50 (Leishmania infantum): 9.5 µM
EC50 (Leishmania mexicana): 9.5 µM
EC50 (Leishmania tropica [6]): 9.5 µM
EC50 (Leishmania donovani [9]): 9.5 µM
EC50 (Leishmania braziliensis): 9.5 µM
EC50 (Leishmania sp.): 5.7 µM

SMILES: CCN(CC)CCCCCCNc1cc(O[14CH3])cc2c(C)ccnc12.Cl.Cl
Drug uptake (Leishmania major [13]): Not Active
Drug uptake (Leishmania donovani [14]): Active
EC50 (Leishmania major [15]): 4.3 µM
Drug uptake (Leishmania major [16]): Active
EC50 (Leishmania major [17]): 3.9 µM
